An excerpt weighted towards active compounds, which were near 1.4% of everything screened.
Hep lipid drop – modulators of hepatic lipid droplet formation; inhibition, % at 6.5 µM; AML12 mouse hepatocytes, oleate lipid droplets, BODIPY imaging; AID 1656; actives 0.4% (n = 240,000);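 active means lipid droplet intensity inhibited by at least 50%, with more than 500 cells counted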
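material = mouse AML12 hepatocyte cell line, fixed after treatment | also added = 100 µM oleic acid challenge | doses = compound at 6.5 µM only | schedule = overnight exposure | technique = Image-based BODIPY and DAPI two-channel analysis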
HTR5A inv ctr – counter-screen for OPRM1-OPRD1 inverse agonists: human HTR5A inverse agonism; P47898; HTR5A cell line, luminescence; inhibition, % at 9.3 µM; actives 0.083% (n = 340,000); AID 504634; in the data active means inhibition mostly above about 23%, no sharp cut-off; inactive means mostly below about 18%
MOR-DOR inv ag-1 – mu-delta opioid heterodimer inverse agonism; actives 0.21% (n = 340,000); inhibition, % at 9.3 µM; P35372+P41143; cell-based MOR-DOR heterodimer luminescence; in the data active means inhibition above about 22%, passing the limit was not always enough
Target sequence (P35372 whole entry, looked up): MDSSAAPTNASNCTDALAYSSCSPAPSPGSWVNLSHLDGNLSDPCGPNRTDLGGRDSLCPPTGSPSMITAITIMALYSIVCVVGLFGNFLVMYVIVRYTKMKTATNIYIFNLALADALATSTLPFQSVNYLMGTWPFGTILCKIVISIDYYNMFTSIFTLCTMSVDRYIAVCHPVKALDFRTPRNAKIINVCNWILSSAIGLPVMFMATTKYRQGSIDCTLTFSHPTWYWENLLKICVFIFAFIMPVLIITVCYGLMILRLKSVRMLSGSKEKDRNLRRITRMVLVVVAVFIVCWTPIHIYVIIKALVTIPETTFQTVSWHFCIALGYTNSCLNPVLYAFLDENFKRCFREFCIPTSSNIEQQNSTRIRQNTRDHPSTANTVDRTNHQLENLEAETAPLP
Target sequence (P41143 whole entry, looked up): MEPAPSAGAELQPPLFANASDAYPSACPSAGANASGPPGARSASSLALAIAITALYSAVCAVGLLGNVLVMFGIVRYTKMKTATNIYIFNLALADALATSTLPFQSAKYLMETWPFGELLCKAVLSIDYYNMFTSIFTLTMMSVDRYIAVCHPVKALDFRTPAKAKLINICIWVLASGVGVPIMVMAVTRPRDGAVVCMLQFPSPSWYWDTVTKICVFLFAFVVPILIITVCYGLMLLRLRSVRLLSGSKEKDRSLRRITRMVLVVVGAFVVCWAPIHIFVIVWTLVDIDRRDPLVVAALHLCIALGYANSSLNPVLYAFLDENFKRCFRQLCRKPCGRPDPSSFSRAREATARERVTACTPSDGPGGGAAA
OPRM1-OPRD1 ag – agonists of human mu-delta opioid receptor heterodimerization; cells, OPRM1-OPRD1 heterodimerization, luminescence; activation, % at 9.3 µM; actives 0.3% (n = 340,000); in the data active means activation above about 18%
HTR5A ag ctr – counter-screen for OPRM1-OPRD1 agonists: human HTR5A agonism | AID 504692 | actives 0.61% (n = 340,000) | HTR5A agonist assay, luminescence, cell-based | activation, % at 9.3 µM | P47898; in the data active means activation mostly above about 9.5%, no sharp cut-off; inactive means mostly below about 7.6%
MOR-DOR inv ag-2 – counter-screen for HTR5A inverse agonists: OPRM1-OPRD1 heterodimerization inverse agonism | shares compounds with HTR5A inv ctr | U2OS counter-screen cells, complementation luminescence | inhibition, % at 9.3 µM | 190 tested, under 10 active | AID 504912
HTR5A inv confrm – HTR5A (human) inverse agonism, confirmation. shares compounds with HTR5A inv ctr. inhibition, % at 9.3 µM. HTR5A-expressing cells, luminescence. AID 504916. 190 tested, under 10 active
Hits are given with their value; 0 = inactive; - = no result given. Unless noted, how the calls were made is not given here.

SMILES	Hep lipid drop	HTR5A inv ctr	MOR-DOR inv ag-1	OPRM1-OPRD1 ag	HTR5A ag ctr	MOR-DOR inv ag-2	HTR5A inv confrm
CC(C)C[C@@H](CO)N1CCN(Cc2cccnc2)CCC1=O	0	28.5	0	0	0	0	0
COCCn1c(SCC(=O)Nc2cc(C)on2)nc2ccccc2c1=O	-	0	0	0	0	-	-
COc1cc(CN2CCN(C(=O)c3ccccc3F)CC2)cc(OC)c1OC	0	0	0	0	0	-	-
CC(C)C(=O)NCCc1nc(-c2ccccc2Cl)no1	-	38	0	0	0	0	0
Cc1cc(Cl)ccc1OCC(=O)OCC(=O)c1c(N)n(C)c(=O)n(C)c1=O	-	0	0	0	0	-	-
CC(=O)c1ccc(OCc2ccccc2)c(C)c1O	0	28.0	0	0	0	0	0
O=C(COC(=O)Cc1ccc(F)cc1)NCc1ccco1	0	33.9	0	0	0	0	0
N#CCN1C(=O)NC2(CCCc3sccc32)C1=O (stereo not given)	0	0	0	0	0	-	-
N#CCCN(/N=C/c1cccnc1)C1=NS(=O)(=O)c2ccccc21	0	34	0	0	0	0	0
COc1ccc(NC(=O)c2ccc(NC(=O)c3nc4nccc(C)n4n3)cc2)cc1	-	36.0	0	0	0	0	0
COCCCNC(=O)c1ccc(OC)c(OC2CCN(C(C)C)CC2)c1	0	0	0	0	0	-	-
CCCN1CCN(C(=O)CS(=O)(=O)Cc2nc(-c3cccc(OC)c3)oc2C)CC1	0	0	0	0	0	-	-
O=C(CCCCCN1C(=O)c2cccc3cccc(c23)C1=O)NCCCO	0	31.6	0	0	0	0	0
Cc1c(CCNC=O)cc(C)c2c3c(oc12)CCCC3	-	0	0	0	0	-	-
Cc1cc(C)c(C(=O)NCC(=O)c2ccccc2)c(C)c1	-	0	0	0	0	-	-
CCOc1cc(/C=C2\CCC/C(=C\c3cc(Cl)c(O)c(OCC)c3)C2=O)cc(Cl)c1O	-	46	0	0	0	0	0
Cc1ccc([C@H]2C(C(=O)O)=CC[C@@H](c3cccs3)N2S(=O)(=O)c2ccc(C)cc2)cc1	-	0	0	0	0	-	-
CC(C)Cn1c(-c2ccc(Br)cc2)c[nH]c1=S	0	81.2	0	0	0	0	0
CC(=O)N1CCc2c(sc(NC(=O)c3ccc([N+](=O)[O-])o3)c2C#N)C1	0	32.3	0	0	0	0	0
O=C(NCCc1ccc(F)cc1)c1ccc(Cl)c(S(=O)(=O)N2CCOCC2)c1	-	0	0	0	0	-	-
COC(=O)C(NS(=O)(=O)c1ccc(NC(C)=O)cc1)C(C)C (stereo not given)	-	0	0	0	0	-	-
O=[N+]([O-])c1ccc2nc(NN=Cc3ccc(O)cc3)sc2c1	-	30	0	0	0	0	0
COc1ccc(-c2cn[nH]c2-c2ccc(OCc3ccccc3)cc2O)cc1	0	0	0	0	0	-	-
O=C(NC1CCCC1)C1CC(O)CN1C(=O)Nc1ccccc1 (stereo not given)	0	0	0	0	0	-	-
N/C(=N\OC(=O)CCN1C(=O)c2ccccc2C1=O)c1ccccn1	0	47	0	0	0	0	0
SMILES	Hep lipid drop	HTR5A inv ctr	MOR-DOR inv ag-1	OPRM1-OPRD1 ag	HTR5A ag ctr	MOR-DOR inv ag-2	HTR5A inv confrm
COc1ccc(-c2csc(NC(C)=O)n2)cc1OC	0	0	0	0	0	-	-
C=CCSc1nnc(CC(OC)OC)n1-c1ccccc1	0	39.3	0	0	0	0	0
O=C(CSC1=N/C(=C/c2ccc(Cl)c(Cl)c2)C(=O)N1c1ccccc1F)NC1CC1	0	37	0	0	0	0	0
CCSc1nc(C)cc(Oc2ccc(=O)n(C)n2)n1	-	89.3	0	0	0	0	0
CN(C(=O)c1ccc(NC(=O)C2CCCN(C(=O)OC(C)(C)C)C2)cc1)C1CCC1 (stereo not given)	-	0	0	0	0	-	-
COc1ccccc1-c1nnc(NC(=O)CCS(=O)(=O)c2ccccc2)o1	0	39.5	0	0	0	0	0
O=C(CSc1ccccc1F)NCC1(N2CCCCC2)CCCCC1	-	0	0	0	0	-	-
CCC(C)SCC(=O)Nc1ccc(S(=O)(=O)N2CCOCC2)cc1OC (stereo not given)	0	0	0	0	0	-	-
Cc1cccc(N(C(=O)C(F)(F)F)C(C(=O)NC2CCCCC2)c2cccs2)c1 (stereo not given)	-	0	0	0	0	-	-
CCOC(=O)C1(CCOc2ccccc2)CCN(Cc2cccc(F)c2)CC1	0	0	0	0	0	-	-
COc1cc(C(CCN2CCOCC2)c2c(OC)cc(OC)c3c(-c4ccccc4)cc(=O)oc23)cc(OC)c1OC (stereo not given)	-	16.9	0	0	0	0	0
O=C(NN1C(=O)/C(=C/c2ccc(O)c(O)c2)SC1=S)c1ccccc1	0	30.7	0	0	0	0	0
C#CCOC(=O)Nc1ccc(OCC(F)(F)F)nc1	0	0	0	0	0	-	-
CCOc1cccc(/C=C/c2ccc3cccc(O)c3n2)c1OC	0	52.7	0	0	0	0	0
CC(C)NC(=O)c1cnc(N2CCN(c3ccccn3)CC2)c2ccccc12	-	44.2	0	0	0	0	0
O=C(CN1CCN(CC(=O)Nc2cccc(F)c2)CC1)NCC1(N2CCOCC2)CCCCC1	-	0	0	0	0	-	-
COc1cc(C(=O)Nc2nc(C)cc(C)n2)cc(OC)c1OC	0	0	0	0	0	-	-
Cc1ccccc1NS(=O)(=O)c1csc(C(N)=O)c1	0	0	0	0	0	-	-
O=C(CCCCCNc1nc(=S)[nH]c2ccccc12)NCc1ccccc1Cl	0	-	-	-	-	-	-
O=C(NNS(=O)(=O)c1ccccc1[N+](=O)[O-])c1cccc([N+](=O)[O-])c1	0	0	0	0	0	-	-
CCn1c(-c2ccccc2)c[nH]c1=S	-	0	0	0	0	-	-
CCOc1ccc(C(C)=O)cc1COC(=O)CCc1cc(OC)c(OC)c(OC)c1	0	0	0	0	0	-	-
CCCN1Cc2cccc(C(=O)NCc3ccccc3OC)c2C1=O	0	37	0	0	0	0	0
COCCN(C(=O)COC(=O)c1cc(C)oc1C)c1c(N)n(Cc2ccccc2)c(=O)[nH]c1=O	-	64.9	0	0	0	0	0
COc1cccc(CNCc2ccccc2Br)c1OC	0	35.8	0	0	0	0	0
CN(C)S(=O)(=O)c1ccc(Cl)c(C(=O)OCC(=O)NC(=O)NC2CCCC2)c1	-	96.2	0	0	0	0	0
O=C1NC[C@H](c2ccccc2)OC(=O)[C@H](Cc2ccc(F)cc2)C/C=C\C[C@@H]1CC(=O)N(CCO)Cc1ccccc1	-	0	0	0	0	-	-
CCOc1ccccc1N1CCN(C(=O)C2CSC3(C)CCC(=O)N23)CC1 (stereo not given)	-	0	0	0	0	-	-
Cc1cc(C)n2nc(C(=O)OCC(=O)Nc3ccc(C)c(S(=O)(=O)N4CCOCC4)c3)nc2n1	-	28.5	0	0	0	0	0
CN1CCN(c2ncnc3c2c(-c2ccccc2)cn3-c2ccc(F)cc2)CC1	0	39.1	0	0	0	0	0

From PubChem
